High-throughput results from PubChem.
Compounds with a hit are over-represented: about 1.6% of the library has one in this group of screens.
IMP-1 inh-1 – blocks Pseudomonas aeruginosa IMP-1 metallo-beta-lactamase. 290,000 compounds, 0.45% hits. inhibition, % at 5.6 µM. purified IMP-1, nitrocefin hydrolysis, epi-absorbance fluorescence;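 active means inhibition above the mean plus 3 SD of all compounds in the same screening run, cut at about 4.5% in these data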
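assay system = purified recombinant IMP-1 metallo-beta-lactamase enzyme | schedule = 15 min preincubation plus 25 min reaction at 25 °C | signal = Epi-absorbance fluorescence, 480 nm excitation, 530 nm emission | read-out basis = percent inhibition from optical density relative to buffer-blank wells | controls = IMP-1 with DMSO as 0%, enzyme-free DMSO as 100%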
HCV core dimer – HCV core protein dimerization inhibition; TR-FRET GST/Flag-core106 dimerization, 1536-well; inhibition, % at 5 µM; 300,000 compounds, 0.33% hits;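 active means inhibition above the mean of all tested compounds plus 3 SD, set per screening campaign, cut at about 45% in these data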
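Assay system – GST-tagged and Flag-tagged HCV core protein residues 1-106 · Quantity – core106 proteins, GST 13.5 nM and Flag 17 nM · Benchmarks – unlabelled core106 and no-GST-core106 wells · Read-out basis – percent inhibition of core106 dimerization signal · Detection – time-resolved FRET, ex 340 nm, em 617 and 671 nm · Schedule – 4 h at 22.5 °C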
DNA FID counter – displaces DNA intercalator in HCV helicase counter-screen. inhibition, % at 7.9 µM. DNA fluorescent intercalator displacement, fluorescence. AID 1845. 290,000 compounds, 0.17% hits; in the data active means inhibition above about 37%;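 further: higher means more ethidium bromide displaced from hairpin DNA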
VIM-2 inhibitor – inhibitors of Pseudomonas aeruginosa VIM-2 metallo-beta-lactamase; purified VIM-2, nitrocefin hydrolysis, epi-absorbance fluorescence; inhibition, % at 5.6 µM; 290,000 compounds, 0.89% hits;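 active means inhibition above the mean of all tested compounds plus 3 SD, cutoff set per screening run, cut at about 7.5% in these data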;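 further: red hydrolysis product quenches plate fluorescence so inhibitors raise well fluorescence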
IMP-1 inh-2 – blocks IMP-1 metallo-beta-lactamase in VIM-2 selectivity screen; 1,300 tested, under 10 active; shares compounds with VIM-2 inhibitor; purified IMP-1, nitrocefin hydrolysis, epi-absorbance fluorescence; inhibition, % at 5.6 µM; call rule not given here
VIM-2 FRET ctr – inhibits VIM-2 in FRET assay to exclude epi-absorbance artifacts. shares compounds with VIM-2 inhibitor. purified VIM-2, CCF2 FRET substrate hydrolysis. inhibition, % at 5.6 µM. 1,300 compounds, 23% hits. AID 1857;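 active means inhibition above the mean of all tested compounds plus 3 SD, cut at about 19% in these data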
TEM-1 inh – selectivity counter-screen for VIM-2 inhibitors: E. coli TEM-1 inhibitors; shares compounds with VIM-2 inhibitor; Purified TEM-1, nitrocefin hydrolysis, epi-absorbance fluorescence; inhibition, % at 5.6 µM; 1,300 compounds, 3% hits;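 active means inhibition above that campaign's mean inhibition plus 3 SD, cut at about 0.46% in these data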
Target sequence (P62593 whole entry, looked up): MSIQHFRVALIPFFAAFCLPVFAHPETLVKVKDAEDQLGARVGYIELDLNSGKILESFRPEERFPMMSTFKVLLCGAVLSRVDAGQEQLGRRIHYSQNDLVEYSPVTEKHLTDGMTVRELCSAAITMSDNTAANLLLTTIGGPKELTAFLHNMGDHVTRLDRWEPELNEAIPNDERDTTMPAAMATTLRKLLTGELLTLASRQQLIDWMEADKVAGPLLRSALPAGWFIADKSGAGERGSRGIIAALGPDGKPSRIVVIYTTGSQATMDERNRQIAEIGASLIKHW
VIM-2 confirm 2 – confirmation of P. aeruginosa VIM-2 metallo-beta-lactamase inhibitors | shares compounds with VIM-2 inhibitor | purified VIM-2, nitrocefin hydrolysis, epi-absorbance | inhibition, % at 5.6 µM | 1,300 compounds, 96% hits;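 active means inhibition of the VIM-2 beta-lactamase enzyme above about 11% from the earlier first-round screen, limit read from the data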
A number is an active result; 0 = inactive; - = no result given.

SMILES	IMP-1 inh-1	HCV core dimer	DNA FID counter	VIM-2 inhibitor	IMP-1 inh-2	VIM-2 FRET ctr	TEM-1 inh	VIM-2 confirm 2
Cc1c(OC(C)C(=O)NCc2ccncc2)ccc2c3c(c(=O)oc12)CCC3 (configuration not stated)	0	0	0	23	0	0	0	36
O=c1[nH]c2c(s1)C(c1cccnc1)C1C3CCC(C3)C1S2 (configuration not stated)	0	0	0	84.2	0	88.7	0	82.7
CC(C)OCCCNC(=O)c1cc(S(=O)(=O)N2CCCCC2)c[nH]1	0	0	0	0	-	-	-	-
CCCCOc1ccccc1NC(=O)CC1Nc2ccccc2NC1=O (configuration not stated)	-	0	-	-	-	-	-	-
COc1ccc(-c2cc(C(F)(F)F)nc(N3CCN(C)CC3)n2)cc1OC	0	0	0	18	0	0	0	30
CC(C)N1CCc2c(sc(NC(=O)c3cc(-c4cccs4)nc4ccccc34)c2C(N)=O)C1	0	0	0	20	0	0	0	46
CCc1cc(=O)oc2cc(C)cc(OCC(=O)NCCCn3ccnc3)c12	0	0	0	51	0	0	0	61
COc1ccc(/C=C2/Sc3ccc(C(=O)NCCCN4CCOCC4)cc3NC2=O)cc1OC	0	0	0	22	0	19	0	25
CN(C)CCCNc1ccc(-c2nn(C)c(=O)c3ccccc23)cc1[N+](=O)[O-]	0	0	0	61	0	0	0	71
Cc1c(OCC(=O)NCc2cccnc2)ccc2c3c(c(=O)oc12)CCC3	0	0	0	27	0	0	0	31
CC1CCCN(CCCNC(=O)c2cc3c(Cl)nc4ccccc4c3s2)C1 (configuration not stated)	0	0	0	19.4	0	0	0	31.0
CCOC(=O)c1c(NC(=O)COC(=O)c2cnc(C)cn2)sc(C(=O)N(C)C)c1C	-	0	-	-	-	-	-	-
CC(C)Cn1c(-c2ccco2)n[nH]c1=S	0	0	0	17.3	0	49.3	0	31.3
Nc1nonc1-n1nnc(C(=O)N/N=C/c2cccnc2)c1CSc1ccc(Cl)cc1	0	0	0	0	-	-	-	-
Cc1nnc(N2C(=O)c3cccc4cccc(c34)C2=O)s1	0	0	0	0	-	-	-	-
CC(=O)c1ccc(Nc2nc(-c3cccnc3)cs2)cc1	0	-	0	14.2	0	0	0	15.4
Cn1c(=O)c2sccc2n2c(CCCC(=O)Nc3ccccc3)nnc12	0	0	0	0	-	-	-	-
O=C(COc1ccc2c3c(c(=O)oc2c1)CCC3)NCc1cccnc1	0	0	0	17	0	0	0	27
Cc1ccc(C(=O)O)cc1NS(=O)(=O)c1ccc2ccccc2c1	0	0	0	0	-	-	-	-
CCCNC(=O)COc1ccc(-c2nn(C)c(=O)c3ccccc23)cc1	0	0	0	12.6	0	0	0	20.2
Cc1cc(=O)oc2c(C)c(OC(C)C(=O)NCCN3CCOCC3)ccc12 (configuration not stated)	0	0	0	0	-	-	-	-
Cc1c(OC(C)C(=O)NCC(O)c2ccccc2)ccc2c3c(c(=O)oc12)CCC3 (configuration not stated)	0	0	0	19	0	0	0	24
Cc1ccc2cccnc2c1N	0	0	0	16	0	0	0	40
Cc1ccc(-c2cc(-c3ccc(F)cc3)c(C#N)c(N)n2)o1	0	0	0	0	-	-	-	-
CN1CCN(CC(O)COc2ccc(OCC(O)CN3CCN(C)CC3)cc2)CC1 (configuration not stated)	0	0	0	0	-	-	-	-
SMILES	IMP-1 inh-1	HCV core dimer	DNA FID counter	VIM-2 inhibitor	IMP-1 inh-2	VIM-2 FRET ctr	TEM-1 inh	VIM-2 confirm 2
O=C(Cc1ccc(Nc2nc3ccc(Br)cc3[nH]2)cc1)NCCc1cccs1	0	0	0	0	-	-	-	-
CC(C)Cn1c(-c2ccco2)nc2c(c(=O)c3ccccc3n2C)c1=O	0	0	0	13.5	0	0	0	31.9
CNC(=S)Nc1ccc(Cc2ccncc2)cc1	0	0	0	0	-	-	-	-
Cc1[nH]n(-c2ccc([N+](=O)[O-])cc2)c(=O)c1/C=N/N1CCOCC1	0	0	0	0	-	-	-	-
Cc1c(Nc2ccc(C=O)cc2)c(=O)n(-c2ccccc2)n1C	0	0	0	0	-	-	-	-
CN(CCCNC(=O)c1cc2c(Cl)nc3ccccc3c2s1)Cc1ccccc1	0	0	0	22.0	0	0	0	31.0
